{"data": "Published values gathered from unrelated publications", "target": "Tyrosine-protein kinase SYK (SYK, Homo sapiens, UniProt P43405)"}
{"Structure (SMILES)": "CCCCC(=O)Nc1ccc(-c2ccc3ncn(CCC)c(=O)c3c2)cn1", "test": "binding, competition with immobilised ligand", "setting": "0.5 µM", "measurement": "remaining binding", "value": "90%"}
{"Structure (SMILES)": "CC(C)S(=O)(=O)c1ccc2nccc(Nc3ccc4sc(C5CCCC5)nc4c3)c2c1", "test": "enzyme activity, inhibitor", "setting": "1 µM", "measurement": "activity vs control", "value": "104%"}
{"Structure (SMILES)": "CC#CC(=O)N1CCC[C@H]1c1nc(-c2ccc(C(=O)Nc3ccccn3)cc2)c2c(N)nccn12", "test": "enzyme activity, inhibitor", "setting": "1 µM", "measurement": "inhibition", "value": "0%"}
{"Structure (SMILES)": "COc1ccc2oc(-c3ccc4nc(N)oc4c3)c/c(=N\\c3ccccc3NC(=O)CCN)c2c1", "test": "binding", "setting": "1 µM", "measurement": "remaining binding", "value": "96%"}
{"Structure (SMILES)": "Cc1ccc(NC(=O)c2ccnc(C(F)(F)F)c2)cc1-c1cc(OCCO)nc(N2CCOCC2)c1", "test": "binding, competition with immobilised ligand", "setting": "1 µM", "measurement": "remaining binding", "value": "100%"}
{"Structure (SMILES)": "CO[C@@H]1[C@H](N(C)C(=O)c2ccccc2)C[C@H]2O[C@]1(C)n1c3ccccc3c3c4c(c5c6ccccc6n2c5c31)C(=O)NC4", "test": "enzyme activity, inhibitor", "setting": "1 µM", "measurement": "inhibition", "value": "96%"}
{"Structure (SMILES)": "C[C@H]1CC[C@H](n2c3cnccc3c3cnc(Nc4ccc5c(n4)CCN(C(=O)CO)C5)nc32)CC1", "test": "cell-free assay, competition with immobilised ligand", "setting": "1 µM", "measurement": "remaining binding", "value": "100%"}
{"Structure (SMILES)": "C1=C/COCc2cc(ccc2OCCN2CCCC2)Nc2nccc(n2)-c2cccc(c2)COC/1", "test": "cell-free assay", "setting": "0.1 µM", "measurement": "remaining signal", "value": "87%"}
